Data on 9 compounds can be found in ChEMBL document CHEMBL3044558, “Structure-activity relationship development of dihaloaryl triazole compounds as insecticides and acaricides. 1. Phenyl thiophen-2-yl triazoles” (2007).

≈ marks a conversion by molar mass, not a printed value. Calls of active or inactive are those of the source. The calls are words filed in the database; no cut-off is given here.

The subject of test [1] is Spodoptera exigua. The test can be described thus: Insecticidal activity against Spodoptera exigua second-instar larvae feeded on 400 ppm compound treated lepidopteran diet assessed as insect mortality measured 5 days post compound treatment under green house conditions. The test is classed as functional. Conditions: at 400 ppm.
The test system of test [2] is Bemisia tabaci.
The test system of test [3] is Heliothis virescens. Kind of test: Insecticidal activity against Heliothis virescens (tobacco budworm) second-instar larvae infested on 400 ppm compound pre-treated cotton cotyledon disk assessed as insect mortality measured 5 days post compound treatment under green house conditions. Format: functional.
The subject of test [4] is Aphis gossypii. The test can be described thus: Insecticidal activity against Aphis gossypii (cotton aphid) infested one week old Crookneck squash plants assessed as insect mortality at 50 ppm measured after 3 days post compound application under green house conditions. The following applies: 72 h. Format: functional.
For test [5], the system named is Trichoplusia ni. Kind of test: Insecticidal activity against Trichoplusia ni (cabbage looper) second-instar larvae infested on compound pre-treated cabbage leaf disk assessed as insect mortality measured 5 days post compound treatment under green house conditions. Format: functional. Conditions: for LC50: Trichoplusia ni, foliar. The method, boiled down: (§1)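 Leaf disks treated, air-dried and placed singly in cups. Cotton cotyledon disks each get one second-instar tobacco budworm larva; cabbage leaf disks each get one second-instar cabbage looper larva. Cups are capped and held in a growth chamber at 25 °C, 50-55% RH, 14 h light/10 h dark for 5 days.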

Test [6] concerns Tetranychus urticae. The test can be described thus: Insecticidal activity against female Tetranychus urticae (two-spotted spider mite) infested cotton leaf disks followed by 2.5 ppm compound spraying after oviposit assessed as insect mortality measured after 6 days post compound application under green house conditions. Format: functional. Conditions: foliar, 144 h.
Test [7] deals with Trichoplusia ni.
For test [8], the system named is Aphis gossypii. The test can be described thus: Insecticidal activity against Aphis gossypii (cotton aphid) infested one week old Crookneck squash plants assessed as insect mortality at 5 ppm measured after 3 days post compound application under green house conditions. The test is classed as functional. The following applies: 72 h.
For another test, the system named is Myzus persicae. The test can be described thus: Insecticidal activity against Myzus persicae (green peach aphid) assessed as insect mortality at 50 ppm. Format: functional.
Test [9] relates to Heliothis virescens. Kind of test: Insecticidal activity against Heliothis virescens (tobacco budworm) second-instar larvae infested on compound pre-treated cotton cotyledon disk assessed as insect mortality measured 5 days post compound treatment under green house conditions. The following applies: for LC50: Heliothis virescens. The test is classed as functional. In a few lines: as §1

Test [10] relates to Spodoptera exigua. The test can be described thus: Insecticidal activity against Spodoptera exigua second-instar larvae feeded on compound treated lepidopteran diet assessed as insect mortality measured 5 days post compound treatment under green house conditions. The test is classed as functional. Conditions: for LC50: Spodoptera exigua, 120 h.
The test system of test [11] is Aphis gossypii. Kind of test: Insecticidal activity against Aphis gossypii (cotton aphid) infested one week old Crookneck squash plants assessed as insect mortality measured after 3 days post compound application under green house conditions. The test is classed as functional. Conditions: for LC50: Aphis gossypii, 72 h.
Test [12] concerns Tetranychus urticae. The test can be described thus: Insecticidal activity against female Tetranychus urticae (two-spotted spider mite) infested cotton leaf disks followed compound spraying after oviposit assessed as insect mortality measured after 6 days post compound application under green house conditions. Format: functional. The following applies: for LC50: Tetranychus urticae, foliar, 144 h.

Test [13] deals with Bemisia tabaci. The test can be described thus: Insecticidal activity against Bemisia tabaci (sweet potato whitefly) second-instar larvae infested five weeks old cotton plants followed by compound 250 ppm compound spraying after insect oviposit assessed as insect mortality measured 13 days post compound treatment under green house conditions. Format: functional.
In test [14] the test system is Trichoplusia ni. Kind of test: Insecticidal activity against Trichoplusia ni (cabbage looper) second-instar larvae infested on 400 ppm compound pre-treated cabbage leaf disk assessed as insect mortality measured 5 days post compound treatment under green house conditions. The test is classed as functional. Conditions: at 400 ppm.
The subject of test [15] is Trichoplusia ni. The test can be described thus: Insecticidal activity against Trichoplusia ni (cabbage looper) second-instar larvae infested on 25 ppm compound pre-treated cabbage leaf disk assessed as insect mortality measured 5 days post compound treatment under green house conditions. Format: functional. In a few lines:
as §1

Test [16] has as its system Spodoptera exigua. Kind of test: Insecticidal activity against Spodoptera exigua second-instar larvae feeded on 25 ppm compound treated lepidopteran diet assessed as insect mortality measured 5 days post compound treatment under green house conditions. The test is classed as functional.
Test [17] has as its system Heliothis virescens. The test can be described thus: Insecticidal activity against Heliothis virescens (tobacco budworm) second-instar larvae infested on 25 ppm compound pre-treated cotton cotyledon disk assessed as insect mortality measured 5 days post compound treatment under green house conditions. The test is classed as functional. The method, boiled down: as §1

Test [18] deals with Aphis gossypii.

By mortality is commonly meant the share of the test organisms that died. As usually defined, the LC50 is the concentration that kills 50% of the test population. Regarding `Cn1nc(-c2c(F)cccc2Cl)nc1-c1sc(-c2ccc(OC(F)(F)C(F)Cl)cc2)cc1Cl` (stereo not given), the mortality in the test with Spodoptera exigua [1] amounted to 60%; in the test on Heliothis virescens [3] it was 90%. In addition, the mortality result in the test on Bemisia tabaci [2] and in the test with Trichoplusia ni [7] was “inactive” each time. Further, the mortality at 50 ppm in the test with Aphis gossypii [4] is 90%. In addition, the 50% lethal concentration (LC50) in the test with Trichoplusia ni [5] is less than 1.6 µg/mL; in the test on Myzus persicae it was 78 µg/mL (≈ 145 µM); in the test with Heliothis virescens [9], less than 1.6 µg/mL; with Spodoptera exigua [10], less than 1.6 µg/mL. For the same compound, the mortality at 2.5 ppm with Tetranychus urticae [6] came to 90%. In the test with Aphis gossypii [8], the mortality at 5 ppm turned out to be 72%.

Turning to `Cc1c(Br)csc1-c1nc(-c2c(F)cccc2Cl)nn1C`, the LC50 with Aphis gossypii [11] stood at 0.7 µg/mL (≈ 1.81 µM); with Tetranychus urticae [12], 0.29 µg/mL (≈ 0.75 µM); with Myzus persicae, 0.8 µg/mL (≈ 2.07 µM).

For `Cc1cc(-c2ccc(OC(F)(F)C(F)Cl)cc2)sc1-c1nc(-c2c(F)cccc2Cl)nn1C` (stereo not given), the mortality is 60% in the test with Spodoptera exigua [1], 90% in the test with Heliothis virescens [3], less than 50% in the test on Bemisia tabaci [13] and 90% with Trichoplusia ni [14]. Also, the mortality at 50 ppm in the test on Aphis gossypii [4] is 90%. Further, the LC50 in the test with Aphis gossypii [11] is less than 0.5 µg/mL; in the test on Trichoplusia ni [5], less than 1.6 µg/mL; in the test with Tetranychus urticae [12] it was less than 0.1 µg/mL; with Myzus persicae it was less than 3.1 µg/mL; with Heliothis virescens [9], less than 1.6 µg/mL; in the test with Spodoptera exigua [10], less than 1.79 µg/mL. Further, the mortality at 2.5 ppm with Tetranychus urticae [6] came to 90%. For the same compound, the LC90 in the test with Tetranychus urticae [12] was 2.07 ppm.

Consider `Cc1cc(-c2ccc(F)c(Cl)c2)sc1-c1nc(-c2c(F)cccc2Cl)nn1C`, for which the mortality with Spodoptera exigua [1] amounted to 80%; with Trichoplusia ni [15], 60%; in the test with Heliothis virescens [3], 90%; in the test with Spodoptera exigua [16], 0%; in the test with Heliothis virescens [17], 0%; in the test on Trichoplusia ni [14], 90%. In addition, the mortality result with Bemisia tabaci [2] and with Aphis gossypii [18] was “inactive” each time. Further, the values for the LC50 with Aphis gossypii [11] and in the test with Myzus persicae were 9.28 µg/mL (≈ 21.3 µM) and 55 µg/mL (≈ 126 µM), respectively. Also, in the test on Tetranychus urticae [6], the mortality at 2.5 ppm was determined as 60%.

As for `Cn1nc(-c2c(F)cccc2Cl)nc1-c1ccc(-c2ccc(OC(F)(F)F)cc2)s1`, the mortality in the test on Spodoptera exigua [1] is listed as 70%; in the test with Heliothis virescens [3], 90%; with Bemisia tabaci [13], less than 50%. Moreover, the mortality at 50 ppm in the test on Aphis gossypii [4] was determined as 90%. Further, the values for the LC90 in the test on Trichoplusia ni [5] and in the test with Spodoptera exigua [10] were 27.7 ppm and 59.9 ppm, respectively. For the same compound, the LC50 in the test on Trichoplusia ni [5] was 20.6 µg/mL (≈ 45.4 µM); in the test on Myzus persicae, 9.6 µg/mL (≈ 21.2 µM); in the test on Heliothis virescens [9], 122 µg/mL (≈ 269 µM); with Spodoptera exigua [10], 49.9 µg/mL (≈ 110 µM). Moreover, the mortality at 2.5 ppm in the test on Tetranychus urticae [6] came to 90%. Further, the mortality entry in the test with Trichoplusia ni [7] is “inactive”. Further, in the test on Aphis gossypii [8], the mortality at 5 ppm was determined as 47%.

As to `Cc1cc(-c2ccc(F)c(F)c2)sc1-c1nc(-c2c(F)cccc2Cl)nn1C`, the mortality with Spodoptera exigua [1] came to 90%; in the test on Trichoplusia ni [15], 40%; in the test on Heliothis virescens [3] it was 90%; with Spodoptera exigua [16], 0%; with Bemisia tabaci [13], 90%; with Heliothis virescens [17] it was 20%. For the same compound, in the test on Trichoplusia ni [14], the mortality worked out at 90%. Moreover, the mortality at 50 ppm in the test with Aphis gossypii [4] was less than 50%. Further, the LC90 in the test on Aphis gossypii [11] was determined as 22.3 ppm. Moreover, the 50% lethal concentration (LC50) is 4.41 µg/mL (≈ 10.5 µM) with Aphis gossypii [11] and 88 µg/mL (≈ 210 µM) in the test on Myzus persicae. Also, the mortality at 2.5 ppm in the test on Tetranychus urticae [6] came to 60%.

Consider `Cc1cc(-c2cccc(OC(F)(F)C(F)Cl)c2)sc1-c1nc(-c2c(F)cccc2Cl)nn1C` (stereo not given), for which the figures for the mortality in the test with Spodoptera exigua [1] and in the test with Heliothis virescens [3] were 60% and 90%, respectively. The mortality result in the test on Bemisia tabaci [2] and in the test with Trichoplusia ni [7] was “inactive” in each case. In the test on Aphis gossypii [4], the mortality at 50 ppm was determined as 90%. The LC50 in the test on Trichoplusia ni [5] is less than 1.6 µg/mL; in the test on Myzus persicae, 75 µg/mL (≈ 145 µM); in the test with Heliothis virescens [9], 4.38 µg/mL (≈ 8.48 µM); with Spodoptera exigua [10] it was 23.1 µg/mL (≈ 44.7 µM). In the test on Tetranychus urticae [6], the mortality at 2.5 ppm is 90%. For the same compound, the mortality at 5 ppm in the test on Aphis gossypii [8] was found to be 91%. For the same compound, in the test on Heliothis virescens [9], the LC90 is 151 ppm.

Consider `Cc1cc(-c2ccc(OC(F)(F)F)cc2)sc1-c1nc(-c2c(F)cccc2Cl)nn1C`, for which the mortality is listed as 90% in the test on Spodoptera exigua [1], 80% in the test with Heliothis virescens [3] and 90% with Trichoplusia ni [14]. For the same compound, the mortality entry in the test on Bemisia tabaci [2] is “inactive”. The mortality at 50 ppm in the test with Aphis gossypii [4] stood at 60%. The figures for the LC90 in the test with Aphis gossypii [11] and with Tetranychus urticae [12] were 12.8 ppm and 0.151 ppm, respectively. Further, the LC50 in the test on Aphis gossypii [11] is 0.5 µg/mL (≈ 1.07 µM); in the test with Trichoplusia ni [5] it was less than 1.6 µg/mL; with Tetranychus urticae [12], less than 0.04 µg/mL; with Myzus persicae, 13.7 µg/mL (≈ 29.3 µM); with Heliothis virescens [9], 225 µg/mL (≈ 481 µM); with Spodoptera exigua [10], less than 1.6 µg/mL. Besides, the mortality at 2.5 ppm in the test with Tetranychus urticae [6] worked out at 90%.

In the case of `Cc1cc(-c2ccc(Cl)cc2F)sc1-c1nc(-c2c(F)cccc2Cl)nn1C`, the mortality is recorded as 70% with Spodoptera exigua [1]; 40% in the test on Trichoplusia ni [15]; 90% in the test with Heliothis virescens [3]; 0% in the test on Spodoptera exigua [16]; 20% in the test with Heliothis virescens [17]; 90% in the test with Trichoplusia ni [14]. Moreover, in the test on Bemisia tabaci [2], the mortality entry is “inactive”. Moreover, the mortality at 50 ppm with Aphis gossypii [4] was less than 50%. Further, the 50% lethal concentration (LC50) in the test with Aphis gossypii [11] came to 4.93 µg/mL (≈ 11.3 µM); with Myzus persicae it was 91 µg/mL (≈ 209 µM). Further, in the test on Tetranychus urticae [6], the mortality at 2.5 ppm was found to be 90%.
